Variants at the floor of the assay were thinned out.
B1: tRNA (parent)
chain: GUUCCGUUGGCGUAAUGGUAACGCGUCUCCCUCCUAAGGAGAAGACUGCGGGUUCGAGUCCCGUACGGAACG

Variants of: B1
Test: yeast fitness relative to wild type (ratio to wild type); higher = fitter; tRNA-Arg(CCU), competitive growth, 37 C, YPD
Summary of the method: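 Amplicons of the tRNA-Arg(CCU) gene were sequenced, 100-nucleotide paired-end, from the start population and from each end population of a pooled yeast competition. The competition, in six parallel replicates, lasted 24 hours in YPD at 37°C. Fitness relative to wild type was calculated from changes in genotype frequencies. Genotypes had to have ≥ 100 starting reads, and estimates < 0.5 were set to 0.5.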

| Variant | yeast fitness |
| --- | --- |
| U7G U19C | 0.767 |
| U8A G12A C62U | ≤ 0.5 |
| G9A G12C G17A C22G C30U C34G C49U U59G | ≤ 0.5 |
| C11G C24G C30U A43U C60G A65C | ≤ 0.5 |
| C29G G50C A65U | ≤ 0.5 |
| A21G C27A | 0.757 |
| A14C U26A C29U C49U C62G G68C | 0.519 |
| C4G U13G U16C | 0.566 |
| G17A U32C A37G A69C | 0.5 |
| C5U U19A A21G A43C G51C | ≤ 0.5 |
| A57G A69G A70G | 0.704 |
| A40C C46U A65G G68C | 0.59 |
| U3C C11G G63U | ≤ 0.5 |
| U32G U35A A36G C66U | ≤ 0.5 |
| A57G A65G | 1.02 |
| A21U C34G A42U C61U | ≤ 0.5 |
| G10A C30A C31G | ≤ 0.5 |
| A15U G25A C33G C62G | ≤ 0.5 |
| C30A G39A | 0.833 |
| G48A C55U | 0.661 |
| C4U U26C A36C A37G U64A A70C | ≤ 0.5 |

| Variant | yeast fitness |
| --- | --- |
| A20C A21U C30U C31A G63A | 0.628 |
| C5A G6C G10A A42C | ≤ 0.5 |
| C5U C24U G44C | 0.528 |
| C11A C61G | ≤ 0.5 |
| G17C A20G A57G C62U | ≤ 0.5 |
| U19C A69C | 0.991 |
| U32A C33G C60A | ≤ 0.5 |
| U3C G17C A40G C61U | ≤ 0.5 |
| C22U C34A G56C A57U | ≤ 0.5 |
| G23C C31U G48A C49U | ≤ 0.5 |
| U2A A40U | 0.796 |
| C31U A45C C61G A65C | ≤ 0.5 |
| C11A A57G | 0.655 |
| U2C C24A U26A U47C C61U | 0.628 |
| U13A C27U | 0.984 |
| G6A C31U C55U | 0.571 |
| A20C C30G | 0.612 |
| G10A G17A | 0.556 |
| G10C A15G U35A G44A | 0.589 |
| U7A G12A C49U C62G | ≤ 0.5 |
| A14G U16G G18C U59A A65U | ≤ 0.5 |

| Variant | yeast fitness |
| --- | --- |
| U7C U32C C33G A70G | ≤ 0.5 |
| G6C A15U G23C C31G G41C G48C A69U | 0.562 |
| C29A C34U G48C A57U | ≤ 0.5 |
| G6C C61U A70G | 0.554 |
| C22G A45U | 0.712 |
| C34U G58C | 0.757 |
| U2G A21C C22G A45U G63C | ≤ 0.5 |
| U13G G56A | 1.06 |
| U28C G52C | 0.668 |
| G25C A37G A43C C55G G68A | ≤ 0.5 |
| U13G C27A C30A G63C | 0.537 |
| C4A C27U U28G C33G A36G G50C C66U | ≤ 0.5 |
| U28A G63A | 0.849 |
| G51C U54A | ≤ 0.5 |
| A40G U54C G68C | ≤ 0.5 |
| C31U U32C | 0.812 |
| C30G A43U | 0.635 |
| C5A G18C C46U | 0.557 |
| C5G A43U C66U A69U | ≤ 0.5 |
| U8G G25A A70C | 0.544 |
| C33G G51A C55A C66U | 0.56 |

| Variant | yeast fitness |
| --- | --- |
| A20U C34U A42U | ≤ 0.5 |
| A40U G48A C60A U64C A69C | ≤ 0.5 |
| C4A C24A G51C | 0.595 |
| C5U A21G A42U G58A C66U | 0.706 |
| G10A G18A A42C C61A | 0.858 |
| C4G A45G G68C | 0.567 |
| U19C C33G C34U U54A C66U | 0.524 |
| A57G | 0.998 |
| C31G U32A A40C | ≤ 0.5 |
| U3A C30G C33U C55U | ≤ 0.5 |
| G9C U16C A69C | 0.562 |
| C5A C22A G50C G58A A69C | 0.607 |
| A40C G48C U59C | ≤ 0.5 |
| C11U G12A C31U | 0.532 |
| U54C C66U A69U | 0.62 |
| C22A C61A | 0.611 |
| C29G U35C C55G A57G | ≤ 0.5 |
| U19A A45U C46U | 1.07 |
| A36G A65U | 0.991 |
| U7A U26C U64A | ≤ 0.5 |

Reference: the RNAGym collection of RNA variant scans (doi:10.1126/science.aae0568)
